Reference: PMC3262993 (Chemmedchem, 2009)
Read-outs that look alike come from different tables or passages of the source.

Legend:
[1] = tested on: tactile allodynia in a paclitaxel-induced neuropathic pain model; test: Tactile allodynia in paclitaxel-induced neuropathic pain model; assay type: in vivo, rat; conditions: paclitaxel-treated rats; for Effect on mechanical (tactile) allodynia: intraperitoneal administration
How it was run: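 Adult male Sprague Dawley rats (120–150 g) were housed three per cage on a 12 h light/dark cycle. Paclitaxel was given at 1.0 mg kg−1 i.p. daily for 4 days (cumulative 4 mg kg−1), with vehicle 10 % Cremophor EL in saline at 1 mL kg−1. Hind-paw mechanical withdrawal was tested daily from day 0 after ≥30 min acclimation on wire mesh. Test compound was given i.p.; n = 5–6 per group.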

[2] = target: recombinant human CB1 (hCB1) (Homo sapiens, UniProt P21554); test: γ-[35S]GTP functional assay, hCB1; assay type: biochemical
[3] = target: recombinant human CB2 (hCB2) (Homo sapiens, UniProt P34972); test: γ-[35S]GTP functional assay, hCB2; assay type: biochemical; conditions: for γ-[35S]GTP hCB2 Emax: percentage relative to the efficacy of compound 7
hCB1 = hCB1 (Homo sapiens, UniProt P21554); test: Radioligand competitive binding assay, hCB1
hCB2 = hCB2 (Homo sapiens, UniProt P34972); test: Radioligand competitive binding assay
[4] = PBS, pH 7.4, at 2.0 × 10^-4 M
plasma protein = conditions: 1.0E-05 M
K+ channel hERG = K+ channel hERG (Homo sapiens, UniProt Q12809)
[5] = tested on: neuropathic pain in spinal nerve ligation and paclitaxel-induced neuropathy models; conditions: cited from earlier work
[6] = read-out: Ki hCB2, CHO-K1 membranes, 1 nM [3H]7, mean ± SEM

hCB2, sequence (P34972 whole entry): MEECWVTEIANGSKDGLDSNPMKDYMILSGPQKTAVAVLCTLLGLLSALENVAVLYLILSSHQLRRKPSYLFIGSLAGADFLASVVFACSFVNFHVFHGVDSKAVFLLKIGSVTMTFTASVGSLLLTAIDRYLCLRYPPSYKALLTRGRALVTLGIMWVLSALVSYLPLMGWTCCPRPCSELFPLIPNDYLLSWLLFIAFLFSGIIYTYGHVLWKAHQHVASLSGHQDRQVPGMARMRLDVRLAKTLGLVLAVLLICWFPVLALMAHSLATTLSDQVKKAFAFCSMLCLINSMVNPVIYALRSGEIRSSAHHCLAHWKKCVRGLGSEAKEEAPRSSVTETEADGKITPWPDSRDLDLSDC
recombinant human CB2 (hCB2), sequence (P34972 whole entry): as above
hCB1, sequence (P21554 whole entry): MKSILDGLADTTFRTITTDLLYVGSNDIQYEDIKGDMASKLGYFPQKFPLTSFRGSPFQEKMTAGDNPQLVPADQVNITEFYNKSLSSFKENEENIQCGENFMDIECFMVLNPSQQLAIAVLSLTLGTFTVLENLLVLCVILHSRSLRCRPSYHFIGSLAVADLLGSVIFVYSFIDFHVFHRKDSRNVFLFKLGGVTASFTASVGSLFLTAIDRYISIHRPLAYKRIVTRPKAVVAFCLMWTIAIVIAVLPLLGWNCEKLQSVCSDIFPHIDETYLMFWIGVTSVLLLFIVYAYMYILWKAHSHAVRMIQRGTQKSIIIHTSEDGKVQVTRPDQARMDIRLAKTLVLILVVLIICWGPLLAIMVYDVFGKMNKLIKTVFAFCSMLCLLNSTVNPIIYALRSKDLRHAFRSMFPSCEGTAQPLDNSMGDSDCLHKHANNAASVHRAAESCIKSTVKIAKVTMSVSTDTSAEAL
recombinant human CB1 (hCB1), sequence (P21554 whole entry): as above
K+ channel hERG, sequence (Q12809 whole entry): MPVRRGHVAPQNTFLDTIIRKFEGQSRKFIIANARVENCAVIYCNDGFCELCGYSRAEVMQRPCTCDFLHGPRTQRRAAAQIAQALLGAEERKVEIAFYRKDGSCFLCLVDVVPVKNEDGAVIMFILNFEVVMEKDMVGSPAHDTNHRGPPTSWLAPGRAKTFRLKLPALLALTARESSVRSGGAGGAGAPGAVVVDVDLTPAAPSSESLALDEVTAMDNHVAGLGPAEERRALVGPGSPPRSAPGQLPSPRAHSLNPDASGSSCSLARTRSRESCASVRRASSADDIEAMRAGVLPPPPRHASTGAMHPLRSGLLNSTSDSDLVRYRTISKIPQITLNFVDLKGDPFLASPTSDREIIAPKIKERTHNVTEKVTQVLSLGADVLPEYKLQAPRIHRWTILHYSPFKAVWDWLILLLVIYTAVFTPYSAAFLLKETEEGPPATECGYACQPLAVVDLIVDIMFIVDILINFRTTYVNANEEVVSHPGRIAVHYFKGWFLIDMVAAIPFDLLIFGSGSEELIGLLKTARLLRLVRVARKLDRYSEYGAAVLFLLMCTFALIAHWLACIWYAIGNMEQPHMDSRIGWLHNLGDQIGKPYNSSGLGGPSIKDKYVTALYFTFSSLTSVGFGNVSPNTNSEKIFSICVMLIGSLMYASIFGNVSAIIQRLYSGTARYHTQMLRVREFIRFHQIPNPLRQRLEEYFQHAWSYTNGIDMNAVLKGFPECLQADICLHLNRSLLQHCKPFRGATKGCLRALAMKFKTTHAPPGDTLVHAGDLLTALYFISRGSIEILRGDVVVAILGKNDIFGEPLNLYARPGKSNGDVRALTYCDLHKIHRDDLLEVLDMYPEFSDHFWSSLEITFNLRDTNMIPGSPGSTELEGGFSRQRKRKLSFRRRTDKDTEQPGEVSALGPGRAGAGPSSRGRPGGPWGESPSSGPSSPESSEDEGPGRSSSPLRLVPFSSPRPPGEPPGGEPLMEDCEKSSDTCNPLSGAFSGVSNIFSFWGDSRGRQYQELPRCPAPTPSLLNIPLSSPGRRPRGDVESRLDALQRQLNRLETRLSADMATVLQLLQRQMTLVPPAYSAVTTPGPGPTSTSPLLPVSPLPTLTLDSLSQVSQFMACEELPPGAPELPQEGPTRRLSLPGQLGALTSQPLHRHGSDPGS

CN1CCCCC1Cn1cc(C(=O)c2cc([N+](=O)[O-])ccc2I)c2ccccc21 (stereo not shown) [Compound 1, AM1241, reference compound]
Effects on tactile allodynia versus vehicle ([1]; i.p., 1, 3 and 5 mg kg^-1): not significantly different from the effects induced by the vehicle | Effect on mechanical (tactile) allodynia [1]: did not affect the paw withdrawal threshold

CC1(Cc2ccccc2)COc2ccc(C(=O)NC3CCCCC3)cc21 (stereo not shown) [Compound 14, 3-Benzyl-3-methyl-2,3-dihydrobenzofuran-5-carboxylic acid cyclohexylamide]
EC50 [2]: > 10000 nM

CC1(Cc2ccccc2)COc2cc(C(=O)NC3CCCCC3)ccc21 (stereo not shown) [Compound 17, 3-Benzyl-3-methyl-2,3-dihydrobenzofuran-6-carboxylic acid cyclohexylamide]
EC50 [2]: > 10000 nM

CC1(Cc2ccccc2)COc2cc(C(=O)N3CCCCC3)ccc21 (stereo not shown) [Compound 18, 3-Benzyl-3-methyl-2,3-dihydrobenzofuran-6-carboxylic acid piperidine amide]
γ-[35S]GTP hCB2 Emax [3]: 88.3% | Ki (hCB1; read-out: Ki hCB1, mean ± SEM): > 10000 nM | Ki (hCB2; [6]): 422 ± 123 nM | Aqueous solubility [4]: 31.8 ± 1.8 μm μM | Protein bound (human) (plasma protein): 82.8 ± 11.1% | Protein recovery (human) (plasma protein): 95.6 ± 13.6% | Intestinal permeability, assessment (TC7): compatible with oral administration with no efflux | A–B permeability (% recovery) (TC7; TC7, pH 6.5/7.4): 63.5 ± 6.5% | B–A permeability (% recovery) (TC7; TC7, pH 6.5/7.4): 85.5 ± 0.5% | A–B permeability (TC7; TC7, pH 6.5/7.4, 1.0E-05 M): 52.2 ± 1.7 10^−6 cm s^−1 | B–A permeability (TC7; TC7, pH 6.5/7.4, 1.0E-05 M): 16.2 ± 0.2 10^−6 cm s^−1 | Genetic toxicity (Ames test) (strain TA98; up to 10 μM): No genetic toxicity | Ames test (strain TA98 +S9) (strain TA98; with S9): <0 | Ames test (strain TA98) (strain TA98; without S9): <0 | Cardiac toxicity (K+ channel hERG): did not show any cardiac toxicity | K+ channel hERG automated patch-clamp (cardiac toxicity) (K+ channel hERG; at 1 μM): inactive at 1 μm | Effect on locomotor behavior ([5]; rats): without affecting locomotor behavior | Effect on neuropathic pain ([5]; spinal nerve ligation and paclitaxel-induced neuropathy models in rats): reversed neuropathic pain

CCC/C=C/CC1(C)COc2cc(C(=O)N3CCCCC3)ccc21 (stereo not shown) [Compound 19]
γ-[35S]GTP hCB1 Emax ([2]; percentage relative to the efficacy of compound 7): 60% | γ-[35S]GTP hCB2 Emax [3]: 97.1% | Ki (hCB2; [6]): 83.6 ± 23.8 nM | %MPE for reversing mechanical allodynia versus vehicle ([1]; i.p., 15 mg kg^-1): significantly different (P <0.05) from that of the vehicle | Effect on mechanical (tactile) allodynia [1]: suppressed mechanical allodynia

CCC/C=C/CC1(C)COc2cc(C(=O)NC3CCCCC3)ccc21 (stereo not shown) [Compound 20, 3-((E)-Hex-2-enyl)-3-methyl-2,3-dihydrobenzofuran-6-carboxylic acid cyclohexylamide]
EC50 [2]: > 10000 nM | EC50 [3]: 839 ± 5.5 nM | Ki (hCB1): > 1000 nM | Ki (hCB2): > 1000 nM

CC1(Cc2ccccc2)COc2cc(C(=O)N3CCOCC3)ccc21 (stereo not shown) [Compound 22, (3-Benzyl-3-methyl-2,3-dihydrobenzofuran-6-yl)morpholinomethanone]
EC50 [2]: > 10000 nM | EC50 [3]: 5583 ± 4.4 nM

CN(C(=O)c1ccc2c(c1)OCC2(C)Cc1ccccc1)C(C)(C)C (stereo not shown) [Compound 23, 3-Benzyl-N-tert-butyl-N,3-dimethyl-2,3-dihydrobenzofuran-6-carboxamide]
EC50 [2]: 2580 ± 1.5 nM | EC50 [3]: 95.3 ± 1.8 nM

CC1(Cc2ccccc2)COc2cc(C(=O)NCC3CCOCC3)ccc21 (stereo not shown) [Compound 24, 3-Benzyl-3-methyl-2,3-dihydrobenzofuran-6-carboxylic acid (tetrahydropyran-4-ylmethyl)amide]
EC50 [2]: > 10000 nM | EC50 [3]: 659 ± 1.4 nM

CC1(Cc2cccc3ccccc23)COc2cc(C(=O)NC3CCCCC3)ccc21 (stereo not shown) [Compound 27, 3-Methyl-3-naphthalen-1-ylmethyl-2,3-dihydrobenzofuran-6-carboxylic acid cyclohexylamide]
EC50 [2]: > 10000 nM | EC50 [3]: > 10000 nM

CC1(Cc2cccc3ccccc23)COc2cc(C(=O)N3CCCCC3)ccc21 (stereo not shown) [Compound 28, (3-Methyl-3-naphthalen-1-ylmethyl-2,3-dihydrobenzofuran-6-yl)-piperidin-1-ylmethanone]
EC50 [2]: > 10000 nM | EC50 [3]: > 10000 nM

CC1(Cc2ccc3ccccc3c2)COc2cc(C(=O)N3CCCCC3)ccc21 (stereo not shown) [Compound 29, (3-Methyl-3-naphthalen-2-ylmethyl-2,3-dihydrobenzofuran-6-yl)-piperidin-1-ylmethanone]
EC50 [2]: > 10000 nM | EC50 [3]: 875 ± 1.4 nM | Ki (hCB1): 430 ± 39 nM | Ki (hCB2): 490 ± 45 nM

CC1(Cc2ccc(Cl)cc2)COc2cc(C(=O)N3CCCCC3)ccc21 (stereo not shown) [Compound 30, [3-(4-Chlorobenzyl)-3-methyl-2,3-dihydrobenzofuran-6-yl]piperidin-1-ylmethanone]
EC50 [2]: 1363 ± 1.4 nM | Emax ([2]; read-out: γ-[35S]GTP hCB1 Emax): 86.9% | EC50 [3]: 56.2 ± 1.2 nM | Ki (hCB2): 123 ± 16.5 nM

COc1ccc(CC2(C)COc3cc(C(=O)N4CCCCC4)ccc32)cc1 (stereo not shown) [Compound 31, [3-[(4-Methoxyphenyl)methyl]-3-methyl-2,3-dihydrobenzofuran-6-yl]-(1-piperidyl)methanone]
EC50 [2]: > 10000 nM | EC50 [3]: 235 nM

CC1(Cc2ccncc2)COc2cc(C(=O)N3CCCCC3)ccc21 (stereo not shown) [Compound 32, [3-Methyl-3-(4-pyridylmethyl)-2,3-dihydrobenzofuran-6-yl]-(1-piperidyl)methanone]
EC50 [2]: > 10000 nM | EC50 [3]: 2800 nM

C[C@@]1(Cc2ccccc2)COc2cc(C(=O)N3CCCCC3)ccc21 [Compound 33, (S)-3-Benzyl-3-methyl-2,3-dihydrobenzofuran-6-carboxylic acid piperidine amide]
γ-[35S]GTP hCB2 Emax [3]: 86%

C[C@]1(Cc2ccccc2)COc2cc(C(=O)N3CCCCC3)ccc21 [Compound 34, (R)-3-benzyl-3-methyl-2,3-dihydrobenzofuran-6-carboxylic acid piperidine amide]
γ-[35S]GTP hCB2 Emax [3]: 43.3%
